This note sets out measurements from ChEMBL document CHEMBL3877303 (J Med Chem, 2017).

pIC50: −log10 of the molar value. Active and inactive are the calls of the source. The calls are words filed in the database; no cut-off is given here.

Usually GI50 stands for the concentration giving 50% growth inhibition. By pIC50 is commonly meant −log10 of the IC50, conventionally taken in molar units. Low readings indicate a large IC50, high ones a small IC50.

Experiment [1] concerns the target Platelet-derived growth factor receptor alpha (Homo sapiens) (UniProt P16234). The experiment is described as follows: Inhibition of Tel-fused PDGFR-alpha (unknown origin) expressed in BAF3 cells assessed as growth inhibition measured after 72 hrs by CellTiter-Glo or CCK8 assay. The format is cell-based. In a few lines: (§1)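 BaF3 lines were made by retroviral transduction with kinase-fusion MSCV vectors packaged in HEK293T cells. Cells were selected with puromycin for 48 h, then selected again without IL-3 so growth depends on the introduced kinase. […] They were seeded at 1 to 2.5×10^4 cells/mL with compound dilutions and incubated 72 h. Viability was read by CellTiter-Glo luminescence or CCK-8 absorbance (450/655 nm), normalized to DMSO control; GI50 was curve-fitted from triplicate tests.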
(ATP-based viability assays read luminescence as a measure of living cells.)

For experiment [2], the target named is BCR/ABL p210 fusion protein (Homo sapiens, UniProt A1Z199). Kind of experiment: Inhibition of BCR/ABL p210 fusion protein mediated signaling pathways assessed as reduction in Stat5 phosphorylation at Y694 in human MEG01 cells at 0.01 to 3 uM measured after 2 hrs by immunoblotting. The format is cell-based. The following applies: MEG-01. Summed up: (§2)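 After an ice-cold PBS wash, cells were lysed in RIPA buffer (50 mM Tris pH 8.0) with protease and phosphatase inhibitors, and protein was quantified by BCA. Lysates were run on SDS-PAGE, transferred to PVDF and blocked in 5% milk/TBST. Phospho- and total proteins were probed by immunoblot with ECL detection; β-actin served as loading control.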
(In general: Immunoblotting shows a protein as a band on a membrane.)

The target in experiment [3] is T1, Mast/stem cell growth factor receptor Kit (Homo sapiens, UniProt P10721). Kind of experiment: Inhibition of c-KIT mediated signaling pathways assessed as reduction in S6 phosphorylation at S235/236 in human GISTT1 cells at 0.03 to 10 uM measured after 2 hrs by immunoblotting. The format is cell-based. In a few lines: as §2
In experiment [4] the test system is BaF3. Kind of experiment: Inhibition of BCR/ABL p210 fusion protein F317I mutant (unknown origin) expressed in BAF3 cells assessed as growth inhibition measured after 72 hrs by CellTiter-Glo or CCK8 assay. It is filed as cell-based. The following applies: Homo sapiens. In a few lines: as §1
The target in experiment [5] is Macrophage colony-stimulating factor 1 receptor (Homo sapiens, UniProt P07333). The experiment is described as follows: Inhibition of recombinant His-tagged human CSF1R cytoplasmic domain expressed in baculovirus expression system assessed as residual activity at 1 uM measured after 1 hr by FRET based Z'Lyte assay relative to control.
The subject of experiment [6] is MEG-01. The experiment is described as follows: Induction of apoptosis in human MEG01 cells assessed as cleavage of PARP at 0.1 to 3 uM by Western blot analysis. It is filed as functional, cell-based. Summed up:
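Cells were treated with DMSO or serially diluted compound for the indicated periods. They were washed in ice-cold PBS and lysed in RIPA buffer with protease/phosphatase inhibitors, and protein was quantified by BCA. Lysates were resolved by SDS-PAGE, transferred to PVDF and blocked in 5% milk/TBST. Blots were probed for PARP and caspase-3, with β-actin as loading control, and detected by ECL.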

Experiment [7] relates to Mast/stem cell growth factor receptor Kit (Homo sapiens), P10721 [V559D]. Kind of experiment: Inhibition of Tel-fused c-KIT V559D mutant (unknown origin) expressed in BAF3 cells assessed as growth inhibition measured after 72 hrs by CellTiter-Glo or CCK8 assay. It is filed as cell-based. In a few lines:
as §1

Experiment [8] addresses T2, Epithelial discoidin domain-containing receptor 1 (Homo sapiens, UniProt Q08345). The following applies: BaF3.
Experiment [9] deals with T2, Epithelial discoidin domain-containing receptor 1. The experiment is described as follows: Inhibition of human GST-tagged DDR1 cytoplasmic domain expressed in baculovirus expression system measured after 1 hr by FRET based Z'Lyte assay. Summed up:
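Z'-LYTE FRET biochemical kinase assay run by Invitrogen on selected kinases identified from binding profiling; IC50 from dose-response.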

Experiment [10] has as its target T1, Mast/stem cell growth factor receptor Kit. The experiment is described as follows: Inhibition of c-KIT autophosphorylation at Y719 in human GIST882 cells at 0.01 to 3 uM measured after 2 hrs by immunoblotting. The format is cell-based. Summed up:
as §2

Experiment [11] can be described thus: Antiproliferative activity against human KU812 cells measured after 72 hrs by CellTiter-Glo or CCK8 assay. The format is functional. As to conditions: KU812, 72 h.

T1 sequence (P10721 whole entry, the tested form may be a part): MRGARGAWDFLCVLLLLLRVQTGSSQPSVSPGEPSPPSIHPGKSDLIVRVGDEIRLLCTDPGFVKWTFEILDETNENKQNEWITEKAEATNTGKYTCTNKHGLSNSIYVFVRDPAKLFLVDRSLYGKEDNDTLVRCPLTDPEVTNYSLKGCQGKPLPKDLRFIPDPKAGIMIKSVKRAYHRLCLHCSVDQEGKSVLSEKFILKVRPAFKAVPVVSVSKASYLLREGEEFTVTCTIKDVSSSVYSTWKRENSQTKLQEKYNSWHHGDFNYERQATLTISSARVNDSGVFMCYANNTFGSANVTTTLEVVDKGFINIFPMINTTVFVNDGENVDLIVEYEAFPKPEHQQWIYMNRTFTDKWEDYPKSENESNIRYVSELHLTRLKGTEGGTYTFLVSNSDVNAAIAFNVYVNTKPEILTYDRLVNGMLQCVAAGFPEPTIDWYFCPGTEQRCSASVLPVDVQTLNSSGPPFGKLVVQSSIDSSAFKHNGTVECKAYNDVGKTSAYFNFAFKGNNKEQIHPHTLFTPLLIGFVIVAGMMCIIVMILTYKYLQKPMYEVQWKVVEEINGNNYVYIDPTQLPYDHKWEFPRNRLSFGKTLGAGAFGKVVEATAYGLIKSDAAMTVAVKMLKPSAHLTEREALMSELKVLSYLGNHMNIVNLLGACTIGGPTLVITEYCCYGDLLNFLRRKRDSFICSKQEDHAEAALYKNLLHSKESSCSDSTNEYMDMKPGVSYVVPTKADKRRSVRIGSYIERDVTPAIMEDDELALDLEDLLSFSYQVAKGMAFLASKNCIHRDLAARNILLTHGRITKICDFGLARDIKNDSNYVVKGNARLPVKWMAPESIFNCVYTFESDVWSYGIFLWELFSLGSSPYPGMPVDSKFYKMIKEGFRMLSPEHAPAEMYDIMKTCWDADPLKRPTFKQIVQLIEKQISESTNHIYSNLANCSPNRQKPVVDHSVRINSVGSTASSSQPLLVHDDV
T2 sequence (Q08345 whole entry, the tested form may be a part): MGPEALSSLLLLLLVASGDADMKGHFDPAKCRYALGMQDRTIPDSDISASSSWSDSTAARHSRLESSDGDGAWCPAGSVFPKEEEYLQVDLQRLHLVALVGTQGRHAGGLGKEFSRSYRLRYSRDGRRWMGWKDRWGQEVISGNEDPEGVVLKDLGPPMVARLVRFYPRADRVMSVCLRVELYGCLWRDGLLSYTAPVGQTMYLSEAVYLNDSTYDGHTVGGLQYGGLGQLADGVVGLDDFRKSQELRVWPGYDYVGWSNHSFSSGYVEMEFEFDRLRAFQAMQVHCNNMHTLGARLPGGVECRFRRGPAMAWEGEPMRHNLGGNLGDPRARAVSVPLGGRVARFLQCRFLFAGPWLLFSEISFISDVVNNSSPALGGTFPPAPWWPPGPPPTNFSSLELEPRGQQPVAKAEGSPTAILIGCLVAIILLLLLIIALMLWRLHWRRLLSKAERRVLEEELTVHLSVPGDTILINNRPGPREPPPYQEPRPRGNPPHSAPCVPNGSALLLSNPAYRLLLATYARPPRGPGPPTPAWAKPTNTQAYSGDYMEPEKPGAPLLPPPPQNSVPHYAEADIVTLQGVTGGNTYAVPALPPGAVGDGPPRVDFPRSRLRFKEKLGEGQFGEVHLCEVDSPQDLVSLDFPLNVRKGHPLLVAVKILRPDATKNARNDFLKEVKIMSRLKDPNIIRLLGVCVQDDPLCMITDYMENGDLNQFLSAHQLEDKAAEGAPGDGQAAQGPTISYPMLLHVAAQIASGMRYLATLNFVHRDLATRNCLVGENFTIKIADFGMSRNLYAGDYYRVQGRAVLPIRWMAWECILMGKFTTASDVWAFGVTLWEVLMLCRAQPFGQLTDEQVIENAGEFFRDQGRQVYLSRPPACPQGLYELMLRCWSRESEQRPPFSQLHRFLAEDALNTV
BCR/ABL p210 fusion protein, sequence (A1Z199 1-97): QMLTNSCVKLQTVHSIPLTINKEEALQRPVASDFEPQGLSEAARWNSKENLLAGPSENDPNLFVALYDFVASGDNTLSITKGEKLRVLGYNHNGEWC
Macrophage colony-stimulating factor 1 receptor, sequence (P07333 whole entry, the tested form may be a part): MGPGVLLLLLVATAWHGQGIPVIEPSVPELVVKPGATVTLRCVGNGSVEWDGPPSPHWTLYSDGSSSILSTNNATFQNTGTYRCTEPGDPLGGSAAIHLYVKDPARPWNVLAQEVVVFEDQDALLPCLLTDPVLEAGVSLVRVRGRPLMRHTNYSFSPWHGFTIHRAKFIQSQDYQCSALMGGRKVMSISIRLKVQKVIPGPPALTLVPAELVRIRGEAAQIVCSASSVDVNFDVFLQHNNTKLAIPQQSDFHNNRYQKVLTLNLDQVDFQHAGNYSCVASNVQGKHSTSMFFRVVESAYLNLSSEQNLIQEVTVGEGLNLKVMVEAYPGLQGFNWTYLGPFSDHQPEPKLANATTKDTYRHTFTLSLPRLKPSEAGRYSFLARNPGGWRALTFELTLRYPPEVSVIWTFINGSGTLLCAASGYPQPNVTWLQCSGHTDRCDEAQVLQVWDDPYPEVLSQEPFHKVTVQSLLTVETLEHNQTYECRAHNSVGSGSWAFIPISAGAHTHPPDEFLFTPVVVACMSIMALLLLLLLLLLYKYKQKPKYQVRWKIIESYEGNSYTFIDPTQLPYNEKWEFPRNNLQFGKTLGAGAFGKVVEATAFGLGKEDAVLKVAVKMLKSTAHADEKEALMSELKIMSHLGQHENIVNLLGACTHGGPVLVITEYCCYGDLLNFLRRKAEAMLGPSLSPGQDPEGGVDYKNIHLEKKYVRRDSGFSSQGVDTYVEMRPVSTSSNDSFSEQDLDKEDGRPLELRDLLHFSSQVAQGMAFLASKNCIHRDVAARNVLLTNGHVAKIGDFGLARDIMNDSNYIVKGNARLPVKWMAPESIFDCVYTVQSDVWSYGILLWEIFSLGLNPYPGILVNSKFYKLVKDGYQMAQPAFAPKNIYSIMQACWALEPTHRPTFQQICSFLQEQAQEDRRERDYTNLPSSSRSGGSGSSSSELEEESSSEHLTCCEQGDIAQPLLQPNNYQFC
Mast/stem cell growth factor receptor Kit (Homo sapiens), P10721 [V559D], sequence (P10721 whole entry V559D, the tested form may be a part): as the sequence (P10721 whole entry, the tested form may be a part) above, with V559D counted along it
Platelet-derived growth factor receptor alpha (Homo sapiens), sequence (P16234 whole entry, the tested form may be a part): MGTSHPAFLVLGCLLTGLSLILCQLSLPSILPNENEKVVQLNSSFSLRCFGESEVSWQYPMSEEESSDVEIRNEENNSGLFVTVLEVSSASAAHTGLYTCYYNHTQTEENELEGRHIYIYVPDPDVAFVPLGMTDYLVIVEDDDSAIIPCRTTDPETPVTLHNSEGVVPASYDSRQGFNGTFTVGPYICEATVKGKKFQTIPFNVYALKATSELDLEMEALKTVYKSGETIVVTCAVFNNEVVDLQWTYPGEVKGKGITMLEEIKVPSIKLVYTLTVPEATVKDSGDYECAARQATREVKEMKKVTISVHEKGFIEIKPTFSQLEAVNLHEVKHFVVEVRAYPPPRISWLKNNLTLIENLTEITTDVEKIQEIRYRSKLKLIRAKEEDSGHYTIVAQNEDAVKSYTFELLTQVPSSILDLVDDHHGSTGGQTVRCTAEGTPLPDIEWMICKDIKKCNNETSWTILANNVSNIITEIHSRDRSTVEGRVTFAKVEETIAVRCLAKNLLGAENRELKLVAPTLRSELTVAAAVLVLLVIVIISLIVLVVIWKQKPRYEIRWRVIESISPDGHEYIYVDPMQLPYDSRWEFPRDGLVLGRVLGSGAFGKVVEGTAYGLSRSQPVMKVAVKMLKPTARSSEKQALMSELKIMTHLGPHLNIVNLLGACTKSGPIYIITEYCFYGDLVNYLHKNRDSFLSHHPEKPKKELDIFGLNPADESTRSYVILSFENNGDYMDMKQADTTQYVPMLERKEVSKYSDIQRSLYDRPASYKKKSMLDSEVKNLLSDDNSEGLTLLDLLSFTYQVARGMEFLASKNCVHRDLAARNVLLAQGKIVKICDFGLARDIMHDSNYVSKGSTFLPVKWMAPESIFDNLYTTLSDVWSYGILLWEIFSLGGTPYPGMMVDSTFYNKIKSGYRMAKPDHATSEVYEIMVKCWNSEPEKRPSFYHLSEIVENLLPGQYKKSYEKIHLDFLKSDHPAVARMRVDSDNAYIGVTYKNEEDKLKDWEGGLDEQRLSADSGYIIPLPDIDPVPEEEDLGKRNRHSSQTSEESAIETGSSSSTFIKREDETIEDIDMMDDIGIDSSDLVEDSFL

`Cc1ccc(C(=O)N2CCC(Oc3cc(NC(=O)c4ccc(CN5CCN(C)CC5)c(C(F)(F)F)c4)ccc3C)CC2)cn1`: the GI50 in experiment [1] stood at 0.012 µM; in experiment [4], 0.49 µM; in [7] it was 0.078 µM; in experiment [8], 9.77 µM; in [11] it was 0.056 µM. Also, the inhibition result in [2], in experiment [3] and in [10] was “Active” in each case. Besides, in [5], the Activity is 0.3%. In addition, in [6], the result was Active. Also, the pIC50 in experiment [9] was 6.94.
